Compound activity from PubChem BioAssay.
An excerpt weighted towards active compounds, which were near 4% of everything screened.
TAAR1 ag: human TAAR1 agonists, primary screen, Fluo-8 calcium fluorescence, CHO RD-HGA16 cells | Trace amine-associated receptor 1 (Homo sapiens), Q96RJ0 | activation, % at 3 µM | AID 624467, 2012 | vehicle wells 0%, saturating PEA agonist 100% | 360,000 compounds, 0.99% hits;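 active = activation above the mean activation of all test compounds in the run plus 3 SD, cut at about 38% in these data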
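Assay system – CHO-derived RD-HGA16 cells with stable Gα16 and human TAAR1 · Compound dosing – one-point dosing at 3 µM (nominal) · Incubation – 17-24 h seeding, 75 min 37 °C dye, 30 min RT · Measured by – kinetic Fluo-8 calcium fluorescence · Control set – DMSO vehicle as 0%, PEA at EC100 as 100% · Repeats – single well for each compound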
MPTP inh: mitochondrial permeability transition pore inhibitors, primary screen, biochemical, isolated mouse mitochondria, absorbance; Ca2+ swelling absorbance, 30 min; inhibition, % at 10 µM; 360,000 compounds, 1.4% hits;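 active = inhibition of 50% or more, scaled per plate between neutral and stimulator controls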
GPR7 antag: GPR7 receptor antagonists, primary screen, cell-based, fluorescence, single concentration; inhibition, % at 4.4 µM; 290,000 compounds, 1.1% hits; GPR7-expressing cells, fluorescence antagonist assay; AID 1861, 2009; Neuropeptides B/W receptor type 1 (Homo sapiens), P48145; in the data active = inhibition above about 16%, passing the limit was not always enough;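 note: cells stimulated with the agonist NPW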
TAAR1 antag: human TAAR1 antagonists, primary screen, Fluo-8 calcium fluorescence, CHO RD-HGA16 cells; Trace amine-associated receptor 1 (Homo sapiens), Q96RJ0; 360,000 compounds, 1.5% hits; antagonist; inhibition, % at 3 µM;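 active = inhibition above a per-plate cutoff, the mean inhibition of test compounds on that plate plus 3 SD, cut at about 49% in these data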
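Test system: RD-HGA16 CHO cells with stable hTAAR1 and Gα16 / Probe or stimulus: EC80 β-phenethylamine stimulus / Times: seeding 17-24 h prior, 75-min 37 °C, 30-min RT dye loading / Detection: Fluo-8 calcium-sensitive fluorescence / Read-out basis: % inhibition scaled between DMSO and EC80 PEA controls / Repeats: singlicate, one well per test compound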
DAGLB inhibitor: DAGLB lipase inhibitors, primary screen, biochemical, fluorescence, HTS; Diacylglycerol lipase-beta (Homo sapiens), Q8NCG7; HEK293T DAGLB membrane lysate, EnzChek fluorogenic substrate; inhibition, % at 5.17 µM; 340,000 compounds, 0.059% hits; AID 504411, 2011; in the data active = inhibition above about 34%
Target sequence (Q8NCG7 whole entry, looked up): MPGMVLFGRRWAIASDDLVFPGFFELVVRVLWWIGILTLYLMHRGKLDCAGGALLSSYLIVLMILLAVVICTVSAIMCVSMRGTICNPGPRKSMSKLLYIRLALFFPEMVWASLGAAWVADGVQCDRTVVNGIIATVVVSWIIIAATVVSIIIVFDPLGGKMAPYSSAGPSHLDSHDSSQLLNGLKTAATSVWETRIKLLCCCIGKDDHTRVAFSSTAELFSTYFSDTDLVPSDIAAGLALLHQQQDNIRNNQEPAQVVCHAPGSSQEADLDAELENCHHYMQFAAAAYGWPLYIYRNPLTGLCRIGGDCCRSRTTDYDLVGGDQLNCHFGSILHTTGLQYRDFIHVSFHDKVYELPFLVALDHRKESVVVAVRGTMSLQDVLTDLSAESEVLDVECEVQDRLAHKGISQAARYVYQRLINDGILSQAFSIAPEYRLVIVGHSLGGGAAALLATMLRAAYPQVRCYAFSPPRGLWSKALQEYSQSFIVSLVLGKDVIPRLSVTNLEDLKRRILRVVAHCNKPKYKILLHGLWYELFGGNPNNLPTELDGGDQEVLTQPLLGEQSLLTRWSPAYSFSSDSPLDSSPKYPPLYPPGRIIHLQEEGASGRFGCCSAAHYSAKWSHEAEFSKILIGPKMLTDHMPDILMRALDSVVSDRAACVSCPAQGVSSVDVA
Rh123 counter: fluorescence retest of MPTP screen hits in isolated mitochondria, single concentration; shares compounds with MPTP inh; membrane potential, Rhodamine 123 fluorescence; inhibition, % at 10 µM; 5,000 compounds, 78% hits; AID 624504, 2012; in the data active = inhibition above about 22%
MPTP abs DR: mitochondrial permeability transition pore inhibitors, dose response, biochemical, absorbance, uHTS hits; shares compounds with MPTP inh; isolated mitochondria swelling; IC50, µM; 780 compounds, 58% hits; AID 651561, 2012; in the data active = IC50 below about 20 µM
MPTP cs DR: fluorescent counter-screen in isolated mitochondria, dose response, counter-screen for MPTP inhibitor project, biochemical, fluorescence, uHTS hits. IC50, µM. isolated mitochondria counterscreen, fluorescence read-out. 780 compounds, 49% hits. AID 651564, 2012. shares compounds with MPTP inh; in the data active = IC50 below about 80 µM
Of the large screens only hits and unclear results are named; the others gave an inactive call (follow-up assays come after a bar, where shown).

Cc1cccc2sc(NC(=O)CSc3nc4ccccc4o3)nc12	MPTP inh 70 | Rh123 counter inactive | MPTP abs DR inactive | MPTP cs DR 6.1
Cc1ccccc1-c1cc2nc(NCCOc3ccccc3Cl)n(C)c(=O)c2s1	none (no result: GPR7 antag, DAGLB inhibitor)
CCOC(=O)c1sc(NC(=O)Nc2ccccc2)cc1C	MPTP inh 94 | Rh123 counter 70
O=C(O)COc1ccc(Cl)cc1C1CCCCC1	none (no result: GPR7 antag)
CCOC(=O)c1ccc2nc(Nc3nc4ccc(F)cc4s3)sc2c1	MPTP inh 101 | Rh123 counter inactive | MPTP abs DR 5 | MPTP cs DR <2.5
O=C(Nc1ccccc1)N1CCN(Cc2ccc(Cl)cc2)CC1	none
COc1ccc(OCCSCc2nnc(NC(=O)Nc3ccc(Cl)cc3)s2)cc1	MPTP inh 94 | Rh123 counter 71
Cc1ccc(OC(=O)N(C)C[C@@H]2OCc3cn(nn3)CCCC(=O)N([C@@H](C)CO)C[C@H]2C)cc1	none (no result: GPR7 antag)
Cc1ccc(-c2noc(C3CCN(S(=O)(=O)c4ccc5c(c4)OCCO5)CC3)n2)o1	MPTP inh 52.4 | Rh123 counter 63.8
OCC1CCN(Cc2cn(Cc3ccccc3)nc2-c2cc3ccccc3o2)CC1	MPTP inh 52.1 | Rh123 counter inactive | MPTP abs DR 18 | MPTP cs DR inactive
Cc1cccc(NC(=O)Nc2cnccn2)c1	none
NC(c1csc(NC(=O)Nc2ccc(OC(F)(F)F)cc2)n1)C1CCCCC1 (stereo unspecified)	TAAR1 ag 47, MPTP inh 62 (no result: GPR7 antag, DAGLB inhibitor) | Rh123 counter 88
Cn1c(=O)c2c(ncn2Cc2ccc(O)c([N+](=O)[O-])c2)n(C)c1=O	none (no result: MPTP inh, GPR7 antag, DAGLB inhibitor)
Cc1cccc(CN2CCN(c3nc4nonc4nc3NC3CC3)CC2)c1	none
CCOc1cccc(C(=O)NC(=S)Nc2ccc(N3CCN(CC)CC3)cc2)c1	none
COc1ccc(NC(=O)CCC(=O)c2cccs2)cc1S(=O)(=O)Nc1ccc(Cl)cc1	none
COc1ccccc1OCC(=O)Nc1c2c(nn1-c1ccc(C)cc1)CS(=O)(=O)C2	none (no result: GPR7 antag)
CC(C)(C)OC(=O)N1CCC2CCN(S(=O)(=O)c3ccccc3)CC21 (stereo unspecified)	none (no result: MPTP inh, GPR7 antag, DAGLB inhibitor)
O=C(c1cccs1)N1C[C@@H](n2cc(C3CC3)nn2)[C@H](O)C[C@@H]1c1ccccc1	none (no result: GPR7 antag)
O=C(Nc1ccc(Cl)c(Cl)c1)N[C@@H]1CC[C@@H](CCn2cc(C3CCCCC3)nn2)O[C@@H]1CO	none (no result: GPR7 antag, DAGLB inhibitor)
COc1ccc(C(=O)Nc2cccc(S(=O)(=O)N3CCCC3)c2)cc1S(=O)(=O)N1CCOCC1	none (no result: GPR7 antag)
O=C(Nc1ccccc1)Nc1ccc(Cl)nc1Cl	MPTP inh 73.2 (no result: GPR7 antag) | Rh123 counter 88.4
Cc1nc(NS(=O)(=O)c2ccc(Cl)s2)c2c3c(sc2n1)CCCC3	MPTP inh 84 | Rh123 counter 77
O=C(Nc1ccccc1C(F)(F)F)NC1(C(=O)N2CCOCC2)CCCCC1	none (no result: GPR7 antag)
COc1ccc(NC(=O)C2Cc3c(-c4ccccc4)ccnc3O2)cc1OC (stereo unspecified)	MPTP inh 59.4 (no result: TAAR1 ag, GPR7 antag, TAAR1 antag, DAGLB inhibitor) | Rh123 counter 84.7
Cc1cccc(Nc2nc(N3CCN(C)CC3)nc(N)c2[N+](=O)[O-])c1	MPTP inh 69 | Rh123 counter inactive | MPTP abs DR inactive | MPTP cs DR inactive
CCCCCC(=O)N1C[C@H](n2cc(-c3ccc(F)cc3)nn2)[C@@H](O)C[C@@H]1c1ccc(Cl)cc1	none (no result: GPR7 antag)
Cc1c(C)n(Cc2ccccc2)c2ncnc(Cl)c12	MPTP inh 56.4 | Rh123 counter 65.2
CC1(C)CC(=O)C2=C(C1)NC1=C(C(=O)c3ccccc31)C2c1cc([N+](=O)[O-])ccc1O (stereo unspecified)	MPTP inh 94 | Rh123 counter 57
CCOC(=O)C1CCCN(C(=O)c2sc3nc(C)nc(N(CC)CC)c3c2C)C1 (stereo unspecified)	none
Fc1cccc(NC(=S)Nc2cccnc2)c1	none
Cc1cc(C)c2nc(SCCc3ccccc3)nc(C)c2c1	MPTP inh 71.4 | Rh123 counter inactive | MPTP abs DR inactive | MPTP cs DR inactive
O=C(O)c1ccc(NC(=S)NC(=O)c2cccc(COc3ccccc3)c2)cc1	none
CN(Cc1cn(C)nc1-c1ccc(Oc2ccccc2)cc1)Cc1cnc2ccccn12	MPTP inh 69 | Rh123 counter 57
Oc1ccc(-c2n[nH]c(C(F)(F)F)c2-c2ccccc2)c(O)c1	MPTP inh 83.9 (no result: DAGLB inhibitor) | Rh123 counter 75.5
Cc1c(C(=O)N2CCCCC2)oc2ccc(S(=O)(=O)N3CC(C)CC(C)C3)cc12 (stereo unspecified)	MPTP inh 83.3 (no result: TAAR1 ag, TAAR1 antag) | Rh123 counter 43.8
O=[N+]([O-])c1cccc(-c2cnc3ccccc3n2)c1	none
CCN1CCN(c2nc(N)c([N+](=O)[O-])c(Nc3cccc(C)c3)n2)CC1	none
COc1ccc(CNS(=O)(=O)c2ccccc2Br)c(OC)c1	none (no result: MPTP inh, GPR7 antag, DAGLB inhibitor)
COc1ccc(NC(=S)Nc2cccc(S(=O)(=O)N3CCCCC3)c2)cc1	MPTP inh 67.9 | Rh123 counter 87.7
CC(C)(C)C(=O)c1c(N)[nH]c(C(=O)c2ccccc2)c1-c1ccc(Br)cc1	none (no result: GPR7 antag, DAGLB inhibitor)
Cc1ccccc1OCCC(=O)OCC(=O)Nc1ccc(C)c(S(=O)(=O)N2CCCCC2)c1	none (no result: GPR7 antag)
Cc1ccc(NC(=O)Nc2nnc(CSCCOc3ccc(Cl)cc3)s2)cc1	MPTP inh 60 | Rh123 counter inactive | MPTP abs DR inactive | MPTP cs DR <2.5
N#Cc1cc(C(=O)c2cc(Br)ccc2O)cn(Cc2ccccc2)c1=O	MPTP inh 52 | Rh123 counter 77
CCN1/C(=C/c2ccc3cc(C)ccc3[n+]2CC)Sc2cc(C)ccc21	MPTP inh 98 | Rh123 counter 103
Cc1ccc(Nc2nc(NCCCN3CCOCC3)nc(N)c2[N+](=O)[O-])cc1C	MPTP inh 67 | Rh123 counter inactive | MPTP abs DR inactive | MPTP cs DR inactive
Cc1ccc(C(=O)N2CCC3CC2c2cc(-c4ccc5c(c4)OCO5)ccc23)cc1 (stereo unspecified)	none (no result: GPR7 antag)
CCn1cc(CN(C)S(=O)(=O)c2ccc3ccccc3c2)c(C)n1	MPTP inh 91 | Rh123 counter 85
CC(C)c1ccc(C2C3=C(CC(C)(C)CC3=O)NC3=C2C(=O)c2ccccc23)cc1 (stereo unspecified)	MPTP inh 84 | Rh123 counter 61
O=[N+]([O-])c1ccc(-c2nn(-c3ccccc3)cc2/C=N/n2c(-c3ccncc3)n[nH]c2=S)cc1	none
CCCCNC(=O)C1c2ccccc2OCC(=O)N1Cc1ccccc1 (stereo unspecified)	none (no result: GPR7 antag, DAGLB inhibitor)
